High-throughput results (PubChem)
MPTP inh – blocks calcium-induced mitochondrial swelling; inhibition, % at 10 µM; isolated mouse mitochondria, Ca2+ swelling absorbance, 30 min; actives 1.4% (n = 360,000);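 active means inhibition of 50% or more, scaled per plate between neutral and stimulator controls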;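 further: 0% = DMSO wells given calcium and 100% = 1 mM EGTA wells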
MIN6 prolif-1 – inducers of beta-cell replication in MIN6 cells; MIN6 cells proliferation, ATPlite luminescence, 48 h; cells starved in 0.2% serum; 100% = growth in 10% serum; proliferation, % at 10 µM; actives 0.29% (n = 330,000);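 active means compounds whose signal lies at least 3.5 SD above the mean of all wells on their plate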;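 further: 0% = DMSO-treated cells in low-serum medium and 100% = 10% serum control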
Apaf1 inhib – inhibitors of human Apaf-1 apoptosome | reconstituted apoptosome caspase-3 activity, DEVD-Rh110 fluorescence | actives 0.71% (n = 330,000) | O14727 | inhibition, % at 20 µM; active means inhibition of at least 40% at 20 µM;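 further: plate controls were DMSO wells for no effect and DEVD-CHO caspase inhibitor wells for full effect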
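Material: reconstituted apoptosome with Apaf-1, cytochrome c, caspase-9, procaspase-3, dATP. Technique: Rh110 fluorescence intensity. Buffer or medium: pH 7.5 Hepes buffer with CHAPS, BSA, DTT. Times: 30 min plus 50 min, RT.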
UBC13 inh – human UBC13 polyubiquitination inhibition | AID 485273 | P61088 | actives 0.47% (n = 330,000) | UBC13 polyubiquitin chain formation, TR-FRET | inhibition, % at 20 µM; in the data active means inhibition above about 45%, passing the limit was not always enough
Target sequence (P61088 whole entry, looked up): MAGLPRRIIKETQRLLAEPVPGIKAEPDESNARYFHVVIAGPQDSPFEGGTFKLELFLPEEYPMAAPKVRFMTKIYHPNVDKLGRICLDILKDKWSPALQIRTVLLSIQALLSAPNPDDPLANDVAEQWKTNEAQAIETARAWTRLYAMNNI
hiPSC survival – enhancers of human iPSC single-cell survival; survival enhancement, % at 20 µM; actives 0.044% (n = 360,000); hiPSC single-cell survival, ATPlite luminescence; 100% = ROCK inhibitor wells, 0% = DMSO; AID 602274; in the data active means survival enhancement above about 18%;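 further: cells exposed to compounds for 16 hours before the ATP read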
Granule exo inh – blocks lytic granule exocytosis. TALL-104 LAMP-1 surface exposure, flow cytometry; cells stimulated with thapsigargin and PMA. inhibition, % at 10 µM. actives 0.66% (n = 360,000);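 active means inhibition above about 55%, limit read from the data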
MIN6 prolif-2 – confirmation of inducers of beta-cell replication in MIN6 cells | shares compounds with MIN6 prolif-1 | MIN6 beta-cell proliferation, ATPlite luminescence, 48 h; cells kept in 0.2% serum; scaled between 0.2% and 10% serum | proliferation increase, % at 50 µM | 920 tested, under 10 active | AID 463095;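 active means proliferation increase above 40% at any of the four tested concentrations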
* marks the source's active call; other numbers are inactive results; i = inactive; . = no result shown. An excerpt weighted towards active compounds, which were near 3% of everything screened.

SMILES	MPTP inh	MIN6 prolif-1	Apaf1 inhib	UBC13 inh	hiPSC survival	Granule exo inh	MIN6 prolif-2
O=C(c1ccccc1)N1CCCC(c2ccc(Cl)cc2)=N1	1	5.4*	-41	8	6	6	-6
CS(=O)(=O)N1CCC(C(=O)Nc2ccc(F)cc2)CC1	1	-2	-12	8	0	-7	.
COc1ccc(-n2nnnc2SCC(=O)Nc2c(C)n[nH]c2C)cc1	-2	4	4	6	-1	5	.
COc1cccc(-n2nc(C(C)=O)c(C#N)c2-c2ccco2)c1	2	9.4*	6	0	1	0	2
CCOC(=O)c1[nH]c2ccc(OC)cc2c1NS(=O)(=O)c1ccc(Cl)s1	1	5.3*	9	-5	0	11	-6
COc1ccc(C(=O)NNS(=O)(=O)c2ccccc2)cc1	-2	0.0*	-6	-1	1	1	1
O=C(O)c1cccc(Nc2nc(-c3cc4ccccc4oc3=O)cs2)c1	1	-2	-3	12	1	5	.
CN1CCN(C(=O)c2cc3c(c(-c4cccc(-c5cc6ccccc6o5)c4)n2)[C@@H](CCO)N(S(=O)C(C)(C)C)C3)CC1 (some centres not stated)	0	.	.	.	-3	2	.
COc1ccc(CC(=O)N2CCN(c3ccc(C4=NNC(=O)CC4C)cc3)CC2)cc1 (configuration not stated)	0	4.6*	6	3	0	0	-1
O=C(/C=C/c1ccco1)NCc1ccccn1	1	9.4*	-16	3	2	-1	2
CCOC(=O)C1CCN(c2cc3c(cc2NC(=O)c2ccccc2Cl)n(C)c(=O)n3C)CC1	-2	15*	21	10	0	8	-6
COc1ccc(NC(C)=O)cc1S(=O)(=O)Nc1ccc2c(c1)OCCO2	0	7.9*	-18	-1	-1	0	-3
Cc1ccc(NC(=O)CSc2nnc(COc3ccccc3F)n2N)cc1S(=O)(=O)N1CCOCC1	0	.	.	.	0	-4	.
Cc1cn(CC(=O)NCCCN2CCCC2=O)c(=O)[nH]c1=O	-1	.	.	.	4	-4	.
COc1ccc(CC(=O)NCCS(=O)(=O)N2CCN(c3ccccc3)CC2)cc1	-2	11*	2	-5	0	4	0
Oc1ccccc1-c1nc(N2CCCC2)c2ccccc2n1	0	7.0*	13	17	1	17	6
O=C(COc1ccccc1Cl)Nc1ccc(S(=O)(=O)Nc2ccccn2)cc1	1	0.0*	4	7	0	7	1
CC(OC(=O)c1cc(S(=O)(=O)N2CCOCC2)ccc1Br)C(=O)N1CCOCC1 (configuration not stated)	0	-1	-18	-2	-3	0	.
COc1ccc(C(=O)N2CCC2)cc1S(=O)(=O)NCc1ccc(Cl)cc1	0	8.2*	2	15	-1	16	-2
CC12CCCCN1CCCc1c2[nH]c2ccccc12 (configuration not stated)	0	5.5*	-7	3	-2	3	-6
Cc1cc(C(=O)Nc2ccc(Br)cc2)cs1	-1	-3	3	0	0	0	.
O=C(NCc1ccc(F)cc1)C(c1ccco1)N(C(=O)c1csnn1)c1ccccc1 (configuration not stated)	-1	11*	0	4	6	-5	-4
CCc1ccccc1N(CC(=O)NC(C)C)C(=O)CCC(=O)Nc1nccs1	1	-1	7	-6	0	0	.
CCCCNC(=O)COn1nnc2ccc(S(=O)(=O)N3CCOCC3)cc21	0	1	0	1	0	23	.
COc1ccccc1OCCNC(=O)CNC(=O)c1ccc2c(c1)OCO2	-1	5	-6	1	0	0	.
SMILES	MPTP inh	MIN6 prolif-1	Apaf1 inhib	UBC13 inh	hiPSC survival	Granule exo inh	MIN6 prolif-2
COc1cc2c(cc1OC)C(Nn1cnnc1)=NC1(CCCC1)C2	0	5.2*	-13	3	0	0	1
CCC[C@@H](O)c1cc2cc(OC)c(OC)cc2c(=O)o1	0	12*	-6	-1	2	-7	-6
CCOc1ccc(NC(=O)CN(C)C(=O)c2ccc3[nH]c4c(c3c2)CC(C)CC4)cc1OCC (configuration not stated)	-1	-3	18	6	0	3	.
CCN(CC(=O)Nc1c(F)cccc1F)C(=O)c1nc2nc(C)cc(C)n2n1	0	-5	-3	-5	0	2	.
COc1ccc(/C=C/C(=O)OCC(=O)c2c(N)n(C)c(=O)n(C)c2=O)c(OC)c1	1	4	-9	0	-1	1	.
COc1cccc(C(=O)N(Cc2ccco2)c2c(N)n(Cc3ccccc3)c(=O)[nH]c2=O)c1	0	-3	-5	-6	0	2	.
CC(O)(c1cccc(F)c1)c1nc(-c2cc(F)cc(F)c2)cs1 (configuration not stated)	3	.	.	.	6	5	.
COc1ccccc1N(C(=O)c1snc(C(N)=O)c1N)C(C(=O)NC1CCCCC1)c1cccc(OC)c1OC (configuration not stated)	0	25*	14	7	0	6	-6
Cc1cc(Cl)ccc1N=c1ssnc1Cl	3	-6	1	-9	4	8	.
CCCN1Cc2cccc(C(=O)Nc3ccc(CC)cc3)c2C1=O	5	7.1*	3	3	3	-1	0
CC1CCN(C(=O)COc2ccc3ccccc3c2Br)CC1	2	3	17	-8	0	0	.
O=C(Nc1nnc(SCc2ccc(Cl)cc2)s1)c1cnccn1	1	0	7	-31	2	-1	.
CCOC(=O)N1C(=O)[C@](CC)(c2ccccc2)N1C(=O)OCC	-1	12*	-3	3	-3	-3	-5
CCc1ccc(/C=C2/SC(=S)N(CCC(=O)NCCCN3CCOCC3)C2=O)cc1	3	-2	12	9	0	22	.
COC(=O)C1=C(Cn2cnc3ccccc32)NC(=O)NC1c1cc(C)ccc1C (configuration not stated)	0	5.4*	-2	7	-2	-1	-6
CCc1nc2ccc(C(=O)N3CCN(c4ccccc4)CC3)cc2nc1CC	-3	10	i	1	0	1	.
Cc1cc(NC(=O)CCC(=O)N(CC(C)C)C(C(=O)NC(C)(C)C)c2ccccc2Cl)no1 (configuration not stated)	0	6.7*	9	6	1	-6	-3
O=C(O)c1ccccc1SC1CC(=O)N(C2CCCCC2)C1=O (configuration not stated)	-1	9.9*	1	-2	2	4	-6
